# Bioassay records deposited in PubChem BioAssay by Sanford-Burnham Center for Chemical Genomics.
# FLuc inh counter: counter-screen for luciferase assay inhibitors: firefly luciferase inhibition; AID 1006; inhibition, % at 10 µM; 200,000 compounds, 1.5% hits; P08659; ATPLite firefly luciferase biochemical luminescence, 10 min;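 active = inhibition above about 50% when tested at 10 µM, limit read from the data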
# Target sequence (P08659 whole entry, looked up): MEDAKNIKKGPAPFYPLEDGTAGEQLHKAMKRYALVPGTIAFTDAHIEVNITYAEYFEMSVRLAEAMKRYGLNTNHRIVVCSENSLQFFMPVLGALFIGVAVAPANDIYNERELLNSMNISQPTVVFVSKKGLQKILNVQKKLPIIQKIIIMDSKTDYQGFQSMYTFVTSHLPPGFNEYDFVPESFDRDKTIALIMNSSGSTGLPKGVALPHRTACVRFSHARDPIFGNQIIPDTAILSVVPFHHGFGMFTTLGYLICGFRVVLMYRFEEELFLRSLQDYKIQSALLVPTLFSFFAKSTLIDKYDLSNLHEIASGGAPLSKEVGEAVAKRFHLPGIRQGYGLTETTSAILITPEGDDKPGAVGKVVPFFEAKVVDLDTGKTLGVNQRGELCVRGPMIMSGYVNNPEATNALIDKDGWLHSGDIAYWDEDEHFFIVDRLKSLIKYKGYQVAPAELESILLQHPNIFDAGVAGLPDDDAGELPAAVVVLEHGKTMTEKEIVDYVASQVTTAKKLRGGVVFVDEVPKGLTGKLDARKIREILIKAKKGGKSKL
# FLuc act counter: affects firefly luciferase, flagging false hits in luciferase stimulation screens; P08659; ATPlite luciferase biochemical, luminescence, 10 min; 0 = ATP-free wells, 1 = DMSO control; activation factor at 10 µM; 200,000 tested, under 10 active;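 active = luciferase activation factor, scaled between plate controls, of at least 2 with compound at 10 µM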
#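 System: luciferase plus luciferin reagent, cell-free; medium: PBS as buffer for the ATP substrate; dosing: test compounds dosed from 2 mM stocks in 100% DMSO; timing: 10 min post-reagent at room temperature; measured by: luminescence measurement of luciferase light output; evaluation: luciferase activation, seen as luminescence increase over controls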
# TRAIL sens C8: caspase-8 TRAIL sensitization. inhibition (viability loss, TRAIL sensitization), % at 10 µM. NB7+C8 cells + TRAIL, ATPlite viability luminescence. 360,000 compounds, 1% hits;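 active = compounds causing at least 50% loss of cell viability in the single-dose screen, relative to plate controls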
# PPC-1+TRAIL kill: kills PPC-1 cancer cells in the presence of TRAIL; PPC-1 cells + TRAIL, ATPLite viability luminescence; cell killing (% activity), % at 4 µM or 5 µM; 220,000 compounds, 0.41% hits;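 active = cell killing above 50% in the first pass at 4 µM, then a duplicate retest at 5 µM averaging 50% or more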;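 note: plate controls were cells with TRAIL plus DMSO for no effect and medium-only wells lacking cells for full effect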
# Active calls of the source: *; / = no result given. This is a sample that favours compounds with a hit; in the whole collection about 1.5% have one here.
SMILES,FLuc inh counter,FLuc act counter,TRAIL sens C8,PPC-1+TRAIL kill
CSc1nnc(NC(=O)c2nc(S(=O)(=O)Cc3cccc(C)c3)ncc2Cl)s1,/,/,84.3*,/
Cc1ccc(Nc2nc(N)c3ccccc3n2)cc1Cl,/,/,68.8*,/
O=C(NC1CCCC1)C(c1ccccn1)N(Cc1ccc(F)cc1)C(=O)c1csnn1 (stereo unspecified),/,/,-11.1,/
COc1ccc(C(=O)N2CCOCC2c2cc(C(=O)NCc3ccccc3)no2)cc1 (stereo unspecified),/,/,-0.9,/
O=C(Nc1ccc2c(c1)OCCO2)NC1CCCCC1,70.9*,0.3,54.9*,44.4
COc1ccc(-c2cc(C(=O)Nc3c(C)n(C)n(-c4ccccc4)c3=O)c3ccccc3n2)cc1,/,/,1.7,/
COc1ccc(NC(=O)CSc2nc3ccc(Nc4nc(N5CCOCC5)nc(N5CCOCC5)n4)cc3s2)cc1,/,/,22.8,/
CCC(=O)Nc1cccc(-c2cnc3ccccc3n2)c1,10.1,0.9,-7.5,2.1
COc1ccc(C(=O)Nc2ccc3ncccc3c2)cc1,/,/,82.5*,/
NC1=C(Cl)C(=O)c2ccc(S(N)(=O)=O)cc2C1=O,/,/,91.6*,/
COc1ccc(CC(=O)Nc2cccc(-c3nnc(-c4ccccc4)o3)c2)cc1OC,1.3,1,56.2*,23.9
Cc1nn(-c2ccccc2)c(Cl)c1/C=N/NC(=O)c1ccc(NS(=O)(=O)c2cccs2)cc1,70.9*,0.3,/,49.5
CCOc1ccc(OCCC(=O)OCC(=O)NC(C)c2ccccc2)cc1 (stereo unspecified),/,/,-3.0,/
O=C(COC(=O)c1cccnc1Cl)c1ccc(OC(F)F)cc1,54.1*,0.5,4.0,9.9
O=C(O)COc1ccc(/C=N/Nc2nc(Nc3ccccc3)nc(N3CCCCC3)n2)cc1,54.9*,0.5,22.8,18.2
CCCCN1CC(N(C)CCN(C)C)CS1(=O)=O (stereo unspecified),/,/,2.4,/
O=C(Nc1ccon1)c1ccc2c(c1)OCO2,5.3,0.9,8.4,-8.7
C/C(=N\Nc1ccc(Cl)c(C(=O)O)c1)c1ccccn1,/,/,-9.4,4.0
O=C(Nc1cc(Cl)ccc1-n1cncn1)C1CC1,/,/,19.5,/
COc1ccccc1NC(=O)COC(=O)/C=C/c1ccc2c(c1)OCO2,7.5,0.9,1.7,/
O=C(Nc1ccc(F)cc1)C(c1cccc(F)c1)N1CCN(c2ccncc2)CC1 (stereo unspecified),/,/,3.4,/
COc1ccc(-c2cc(C(=O)c3c(N)n(C)c(=O)n(C)c3=O)c3ccccc3n2)cc1,/,/,80.7*,77.1*
CC(=O)c1cccc(NC(=O)CCc2nnc3ccc(N4CCOCC4)nn23)c1,/,/,0.2,/
Cc1ccc(O)c(/C=N/NC(=O)c2[nH]ncc2Br)c1,74.0*,0.3,-5.8,7.6
COc1ccc2nc(C)cc(N/N=C/c3ccc(F)cc3)c2c1,/,/,93.5*,/
SMILES,FLuc inh counter,FLuc act counter,TRAIL sens C8,PPC-1+TRAIL kill
C[C@@H]1CN([C@H](C)CO)C(=O)CCCn2nncc2CO[C@H]1CN(C)Cc1cccnc1,/,/,1.7,/
COc1nc(C)ccc1-c1noc(-c2ccco2)n1,57.7*,0.4,22.6,21.6
CC(C)C[C@H]1CN(CCCC[C@H]2CNC(=O)C(=O)N2CCC2CCCCC2)C(=O)C(=O)N1CC1CCCCC1,/,/,17.6,/
COC(=O)[C@]12CCCCC=C1N(Cc1cccc3ccccc13)C(=O)[C@H](CC(=O)NCc1ccc(OC)c(OC)c1)C2,/,/,63.3*,/
COc1ccc(-n2c(C)cc(C(=O)Cn3nnc4ccccc4c3=O)c2C)cc1,0.5,1,36.6,-5.1
O=C(NC1CCCCC1)c1ccc(-n2cnnn2)cc1,/,/,15.6,-17.2
CC(C)N1CCC(C)(C(=O)Nc2cc(-c3ccccc3)nn2C)C1 (stereo unspecified),/,/,13.5,/
CCOC(=O)c1c(C)c(C(=O)Nc2ccc3c(c2)OCO3)c(C)n1C,2.8,1,4.2,9.6
N#Cc1ccccc1NC(=O)CSc1cn[nH]n1,/,/,-5.6,/
Cc1cc(/C=C\c2ccccc2)nc2ccccc12,67.6*,0.3,46.7,31.6
COc1ccc(/C=C/C(=O)Nc2ccccc2C(=O)O)cc1OC,53.5*,0.5,29.1,24.4
CN(C(=O)c1cccc(NC(=O)Cc2cccc(NC(=O)C3CCCN(C(=O)C4CCCCC4)C3)c2)c1)C1CCC1 (stereo unspecified),/,/,-2.5,/
O=C(CSc1ncnc2ccccc12)c1ccco1,81.2*,0.2,-1.1,33.6
Cc1cc(C(=O)CSc2n[nH]c(-c3ccccc3F)n2)c(C)n1Cc1cccs1,9.8,0.9,-16.6,15.5
CS(=O)(=O)c1ccc(S(=O)CC(=O)Oc2ccc(Cl)cc2)c([N+](=O)[O-])c1 (stereo unspecified),-5.2,1.1,/,-3.5
N/C(=N\OC(=O)c1cccs1)c1ccccc1,94.4*,0.1,11.2,15.7
Cn1ccc(C(=O)N/N=C/c2cccnc2)n1,/,/,-16.7,/
